{"source": "ChEMBL document CHEMBL2203170", "about": "“Synthesis, DNA-PK inhibition, anti-platelet activity studies of 2-(N-substituted-3-aminopyridine)-substituted-1,3-benzoxazines and DNA-PK and PI3K inhibition, homology modelling studies of 2-morpholino-(7,8-di and 8-substituted)-1,3-benzoxazines” (Eur J Med Chem, 2012)", "key": {"[1]": {"molecular_target": "DNA-dependent protein kinase catalytic subunit (Homo sapiens, UniProt P78527)", "assay": "Inhibition of DNA-PK using EPPLSQEAFADLWKK as substrate after 5 mins by ADP-Glo kinase assay"}, "[2]": {"molecular_target": "Phosphatidylinositol 4,5-bisphosphate 3-kinase catalytic subunit gamma isoform (Homo sapiens, UniProt P48736)", "sequence (P48736 whole entry, canonical isoform)": "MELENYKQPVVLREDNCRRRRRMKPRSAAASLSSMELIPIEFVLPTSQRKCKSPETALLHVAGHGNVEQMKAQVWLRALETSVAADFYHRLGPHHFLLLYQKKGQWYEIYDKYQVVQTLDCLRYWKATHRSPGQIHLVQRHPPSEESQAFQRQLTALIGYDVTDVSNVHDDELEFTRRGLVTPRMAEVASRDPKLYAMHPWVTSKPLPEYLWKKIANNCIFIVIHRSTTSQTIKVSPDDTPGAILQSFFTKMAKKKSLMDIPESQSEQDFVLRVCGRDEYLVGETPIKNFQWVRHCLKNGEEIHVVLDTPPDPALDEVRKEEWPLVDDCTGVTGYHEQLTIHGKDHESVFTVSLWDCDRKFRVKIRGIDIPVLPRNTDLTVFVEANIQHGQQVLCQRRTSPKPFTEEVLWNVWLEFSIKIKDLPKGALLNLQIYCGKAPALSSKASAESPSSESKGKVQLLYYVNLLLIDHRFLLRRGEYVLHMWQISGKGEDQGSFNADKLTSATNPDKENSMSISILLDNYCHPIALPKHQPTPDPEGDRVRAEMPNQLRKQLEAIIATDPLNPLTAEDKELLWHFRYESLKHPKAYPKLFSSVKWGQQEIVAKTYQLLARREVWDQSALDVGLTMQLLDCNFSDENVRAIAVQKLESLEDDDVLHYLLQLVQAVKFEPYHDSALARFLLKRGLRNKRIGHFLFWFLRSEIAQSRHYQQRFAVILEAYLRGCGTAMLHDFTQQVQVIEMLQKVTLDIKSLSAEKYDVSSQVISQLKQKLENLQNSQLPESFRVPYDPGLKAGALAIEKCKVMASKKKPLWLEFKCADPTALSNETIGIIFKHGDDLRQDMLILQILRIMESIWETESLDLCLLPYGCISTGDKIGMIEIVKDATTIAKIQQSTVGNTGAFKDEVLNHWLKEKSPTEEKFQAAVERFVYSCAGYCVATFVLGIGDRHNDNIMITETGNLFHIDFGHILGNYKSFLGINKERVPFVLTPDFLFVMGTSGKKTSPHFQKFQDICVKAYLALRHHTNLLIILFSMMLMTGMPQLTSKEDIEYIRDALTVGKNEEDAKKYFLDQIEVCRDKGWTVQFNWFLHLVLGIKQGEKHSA", "assay": "Inhibition of PI3Kgamma by HTRF assay in presence of ATP"}, "[3]": {"molecular_target": "Phosphatidylinositol 4,5-bisphosphate 3-kinase catalytic subunit beta isoform (Homo sapiens, UniProt P42338)", "sequence (P42338 whole entry, canonical isoform)": "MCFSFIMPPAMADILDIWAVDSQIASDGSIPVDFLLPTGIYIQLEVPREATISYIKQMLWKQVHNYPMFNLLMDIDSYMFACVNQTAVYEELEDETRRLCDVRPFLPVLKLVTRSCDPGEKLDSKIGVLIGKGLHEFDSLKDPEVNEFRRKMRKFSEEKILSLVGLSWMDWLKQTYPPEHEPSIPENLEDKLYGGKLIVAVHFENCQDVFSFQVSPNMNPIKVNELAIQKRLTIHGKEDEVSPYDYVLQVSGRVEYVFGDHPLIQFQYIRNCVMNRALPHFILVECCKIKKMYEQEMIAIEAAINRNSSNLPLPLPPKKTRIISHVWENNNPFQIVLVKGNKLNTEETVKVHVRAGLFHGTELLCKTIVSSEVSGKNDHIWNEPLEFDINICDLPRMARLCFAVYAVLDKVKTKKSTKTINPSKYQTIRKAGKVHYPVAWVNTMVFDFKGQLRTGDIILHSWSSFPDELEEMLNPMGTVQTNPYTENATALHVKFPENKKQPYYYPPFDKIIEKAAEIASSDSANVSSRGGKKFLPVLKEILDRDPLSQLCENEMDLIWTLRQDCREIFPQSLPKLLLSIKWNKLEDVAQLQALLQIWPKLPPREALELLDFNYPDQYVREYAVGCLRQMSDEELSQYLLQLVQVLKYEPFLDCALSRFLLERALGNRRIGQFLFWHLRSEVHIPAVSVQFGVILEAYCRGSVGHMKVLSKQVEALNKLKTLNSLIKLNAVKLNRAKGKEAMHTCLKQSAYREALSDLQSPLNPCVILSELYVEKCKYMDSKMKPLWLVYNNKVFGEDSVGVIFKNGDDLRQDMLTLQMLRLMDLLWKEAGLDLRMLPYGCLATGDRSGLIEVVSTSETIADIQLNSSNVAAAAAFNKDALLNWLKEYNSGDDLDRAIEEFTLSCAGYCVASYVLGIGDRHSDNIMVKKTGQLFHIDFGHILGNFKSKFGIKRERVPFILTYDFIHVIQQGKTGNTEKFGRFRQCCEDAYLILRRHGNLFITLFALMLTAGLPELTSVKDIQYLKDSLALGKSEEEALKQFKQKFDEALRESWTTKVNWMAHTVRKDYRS", "assay": "Inhibition of PI3Kbeta by HTRF assay in presence of ATP"}, "[4]": {"molecular_target": "Phosphatidylinositol 4,5-bisphosphate 3-kinase catalytic subunit alpha isoform (Homo sapiens, UniProt P42336)", "sequence (P42336 whole entry, canonical isoform)": "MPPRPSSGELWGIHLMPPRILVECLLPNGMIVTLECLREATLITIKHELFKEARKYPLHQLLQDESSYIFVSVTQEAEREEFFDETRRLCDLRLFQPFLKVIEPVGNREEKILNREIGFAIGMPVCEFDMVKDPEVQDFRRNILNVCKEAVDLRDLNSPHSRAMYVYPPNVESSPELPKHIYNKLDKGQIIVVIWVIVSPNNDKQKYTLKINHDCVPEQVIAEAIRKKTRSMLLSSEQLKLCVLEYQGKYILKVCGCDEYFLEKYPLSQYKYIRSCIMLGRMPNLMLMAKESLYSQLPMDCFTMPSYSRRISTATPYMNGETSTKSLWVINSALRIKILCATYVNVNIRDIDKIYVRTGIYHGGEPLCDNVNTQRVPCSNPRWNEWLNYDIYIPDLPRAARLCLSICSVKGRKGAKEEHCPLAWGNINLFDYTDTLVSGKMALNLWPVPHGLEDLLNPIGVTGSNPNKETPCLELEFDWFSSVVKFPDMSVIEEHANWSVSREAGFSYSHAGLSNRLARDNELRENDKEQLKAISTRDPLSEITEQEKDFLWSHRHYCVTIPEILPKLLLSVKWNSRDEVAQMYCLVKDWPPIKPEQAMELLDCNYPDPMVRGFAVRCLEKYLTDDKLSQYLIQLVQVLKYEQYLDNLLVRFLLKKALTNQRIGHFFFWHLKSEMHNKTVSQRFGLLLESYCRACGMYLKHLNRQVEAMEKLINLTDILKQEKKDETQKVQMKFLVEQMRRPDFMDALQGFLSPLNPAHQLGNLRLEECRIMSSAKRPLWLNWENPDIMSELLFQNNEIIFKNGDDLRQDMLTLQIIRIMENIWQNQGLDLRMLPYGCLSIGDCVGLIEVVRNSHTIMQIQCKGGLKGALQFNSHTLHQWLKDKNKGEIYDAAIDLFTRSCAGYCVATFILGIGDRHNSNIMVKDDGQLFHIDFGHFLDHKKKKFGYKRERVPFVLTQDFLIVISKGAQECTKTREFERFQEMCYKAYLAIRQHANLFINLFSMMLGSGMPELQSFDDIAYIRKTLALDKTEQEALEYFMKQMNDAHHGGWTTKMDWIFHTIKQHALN", "assay": "Inhibition of PI3Kalpha by HTRF assay in presence of ATP"}, "[5]": {"molecular_target": "T1, Phosphatidylinositol 4,5-bisphosphate 3-kinase catalytic subunit delta isoform (Homo sapiens, UniProt O00329)", "T1 sequence (O00329 whole entry)": "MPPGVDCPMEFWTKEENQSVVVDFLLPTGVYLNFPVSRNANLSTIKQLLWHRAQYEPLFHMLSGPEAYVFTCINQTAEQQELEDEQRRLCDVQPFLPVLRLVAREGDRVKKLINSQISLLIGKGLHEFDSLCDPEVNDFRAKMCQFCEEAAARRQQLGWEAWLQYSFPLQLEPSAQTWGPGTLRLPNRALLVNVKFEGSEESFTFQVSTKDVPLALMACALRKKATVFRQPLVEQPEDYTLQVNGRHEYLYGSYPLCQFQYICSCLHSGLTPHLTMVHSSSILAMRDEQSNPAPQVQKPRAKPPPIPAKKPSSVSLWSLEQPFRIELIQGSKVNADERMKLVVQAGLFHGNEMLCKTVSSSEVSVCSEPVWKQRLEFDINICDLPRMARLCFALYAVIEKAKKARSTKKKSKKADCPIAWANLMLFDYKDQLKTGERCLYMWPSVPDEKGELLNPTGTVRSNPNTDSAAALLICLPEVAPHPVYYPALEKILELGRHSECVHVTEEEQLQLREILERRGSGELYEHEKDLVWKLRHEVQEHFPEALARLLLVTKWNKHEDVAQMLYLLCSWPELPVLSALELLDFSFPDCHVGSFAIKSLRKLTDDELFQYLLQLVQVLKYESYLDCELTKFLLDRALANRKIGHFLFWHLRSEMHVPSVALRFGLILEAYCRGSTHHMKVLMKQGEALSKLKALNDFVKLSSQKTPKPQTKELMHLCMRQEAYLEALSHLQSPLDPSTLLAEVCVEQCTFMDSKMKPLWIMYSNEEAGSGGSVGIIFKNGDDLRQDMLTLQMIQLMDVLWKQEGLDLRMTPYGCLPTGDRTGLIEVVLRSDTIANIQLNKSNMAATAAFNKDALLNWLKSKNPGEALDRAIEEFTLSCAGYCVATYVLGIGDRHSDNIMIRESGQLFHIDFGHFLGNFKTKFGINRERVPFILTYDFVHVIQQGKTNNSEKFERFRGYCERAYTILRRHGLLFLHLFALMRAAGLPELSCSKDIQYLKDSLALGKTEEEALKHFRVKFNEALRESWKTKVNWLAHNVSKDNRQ", "assay": "Inhibition of PI3Kdelta by HTRF assay in presence of ATP"}, "[6]": {"assay": "Antiplatelet activity against human platelet assessed as inhibition of collagen-induced platelet aggregation incubated for 2 mins before collagen induction by two-channel platelet aggregometer", "type": "functional, cell-based", "in_short": "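Venous blood from healthy, drug-free volunteers collected into trisodium citrate 22.0 g/L. Aggregation was measured optically in a two-channel aggregometer, following an earlier protocol.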"}}}
{"smiles": "CN1CCN(CCOc2cccc3c(=O)nc(N4CCOCC4)oc23)CC1", "values": [{"measurement": "IC50", "setting": "[1]", "result": 1.7, "unit": "µM"}]}
{"smiles": "O=c1nc(N2CCOCC2)oc2cc(OCc3ccccn3)ccc12", "values": [{"measurement": "IC50", "setting": "[1]", "result": 2.7, "unit": "µM"}]}
{"smiles": "Cc1c(OCc2ccccn2)ccc2c(=O)nc(N3CCOCC3)oc12", "values": [{"measurement": "IC50", "setting": "[1]", "result": 1.3, "unit": "µM"}]}
{"smiles": "O=c1nc(N2CCOCC2)oc2cc(OCc3cccnc3)ccc12", "values": [{"measurement": "IC50", "setting": "[1]", "result": 2.5, "unit": "µM"}]}
{"smiles": "Cc1c(OCc2cccnc2)ccc2c(=O)nc(N3CCOCC3)oc12", "values": [{"measurement": "IC50", "setting": "[2]", "result": 0.72, "unit": "µM"}, {"measurement": "IC50", "setting": "[3]", "result": 0.14, "unit": "µM"}, {"measurement": "IC50", "setting": "[1]", "result": 0.28, "unit": "µM"}, {"measurement": "IC50", "setting": "[4]", "result": 0.13, "unit": "µM"}, {"measurement": "IC50", "setting": "[5]", "result": 2.02, "unit": "µM"}]}
{"smiles": "O=c1nc(N2CCOCC2)oc2c(OCc3cccnc3)cccc12", "values": [{"measurement": "IC50", "setting": "[1]", "result": 0.36, "unit": "µM"}]}
{"smiles": "O=c1nc(N2CCOCC2)oc2cc(OCc3ccncc3)ccc12", "values": [{"measurement": "IC50", "setting": "[1]", "result": 4.2, "unit": "µM"}]}
{"smiles": "Cc1c(OCc2ccncc2)ccc2c(=O)nc(N3CCOCC3)oc12", "values": [{"measurement": "IC50", "setting": "[1]", "result": 1.2, "unit": "µM"}]}
{"smiles": "O=c1nc(N2CCOCC2)oc2c(OCc3ccncc3)cccc12", "values": [{"measurement": "IC50", "setting": "[1]", "result": 1.6, "unit": "µM"}]}
{"smiles": "O=c1nc(Nc2cccnc2)oc2c(-c3ccccc3)cccc12", "values": [{"measurement": "IC50", "setting": "[6]", "result": 76, "unit": "µM"}]}
{"smiles": "O=c1nc(Nc2cccnc2)oc2ccccc12", "values": [{"measurement": "IC50", "setting": "[6]", "result": 90, "unit": "µM"}]}
{"smiles": "Cc1cccc2c(=O)nc(N(Cc3cccnc3)c3cccnc3)oc12", "values": [{"measurement": "IC50", "setting": "[6]", "result": 100, "unit": "µM"}]}
{"smiles": "O=c1nc(N(Cc2cccnc2)c2cccnc2)oc2c(-c3ccccc3)cccc12", "values": [{"measurement": "IC50", "setting": "[6]", "result": 65, "unit": "µM"}]}
{"smiles": "O=c1nc(N(Cc2ccncc2)c2cccnc2)oc2c(-c3ccccc3)cccc12", "values": [{"measurement": "IC50", "setting": "[6]", "result": 75, "unit": "µM"}]}
{"smiles": "O=c1nc(N(Cc2ccncc2)c2cccnc2)oc2cc(OCc3ccncc3)ccc12", "values": [{"measurement": "IC50", "setting": "[6]", "result": 55, "unit": "µM"}]}
{"smiles": "Cc1c(OCc2ccccn2)ccc2c(=O)nc(N(Cc3ccccn3)c3cccnc3)oc12", "values": [{"measurement": "IC50", "setting": "[6]", "result": 35, "unit": "µM"}]}
{"smiles": "Cc1c(OCc2cccnc2)ccc2c(=O)nc(N(Cc3cccnc3)c3cccnc3)oc12", "values": [{"measurement": "IC50", "setting": "[6]", "result": 10, "unit": "µM"}, {"measurement": "IC50", "setting": "[1]", "result": 2.5, "unit": "µM"}]}
{"smiles": "Cc1c(OCc2ccccn2)ccc2c(=O)n(Cc3ccccn3)c(=O)oc12", "values": [{"measurement": "IC50", "setting": "[6]", "result": 85, "unit": "µM"}]}
{"smiles": "Cc1c(OCc2cccnc2)ccc2c(=O)n(Cc3cccnc3)c(=O)oc12", "values": [{"measurement": "IC50", "setting": "[6]", "result": 75, "unit": "µM"}, {"measurement": "IC50", "setting": "[1]", "result": 10, "unit": "µM"}]}
{"smiles": "Cc1c(OCc2ccccc2)ccc2c(=O)n(Cc3ccccc3)c(=O)oc12", "values": [{"measurement": "IC50", "setting": "[6]", "result": 85, "unit": "µM"}]}
{"smiles": "O=c1nc(N2CCOCC2)oc2c(OCc3ccccn3)cccc12", "values": [{"measurement": "IC50", "setting": "[1]", "result": 0.62, "unit": "µM"}]}
{"smiles": "Cc1cccc2c(=O)nc(N(Cc3ccccn3)c3cccnc3)oc12", "values": [{"measurement": "IC50", "setting": "[1]", "result": 25.2, "unit": "µM"}]}
{"smiles": "O=c1nc(N(Cc2ccccn2)c2cccnc2)oc2c(OCc3ccccn3)cccc12", "values": [{"measurement": "IC50", "setting": "[1]", "result": 7.8, "unit": "µM"}]}
{"smiles": "O=c1nc(N(Cc2cccnc2)c2cccnc2)oc2c(OCc3cccnc3)cccc12", "values": [{"measurement": "IC50", "setting": "[1]", "result": 13.5, "unit": "µM"}]}
{"smiles": "O=c1nc(N(Cc2ccccn2)c2cccnc2)oc2cc(OCc3ccccn3)ccc12", "values": [{"measurement": "IC50", "setting": "[1]", "result": 5.7, "unit": "µM"}]}
{"smiles": "O=c1nc(N(Cc2cccnc2)c2cccnc2)oc2cc(OCc3cccnc3)ccc12", "values": [{"measurement": "IC50", "setting": "[1]", "result": 14.8, "unit": "µM"}]}
{"smiles": "O=c1nc(N2CCOCC2)oc2c(-c3ccccc3)cccc12", "values": [{"measurement": "IC50", "setting": "[2]", "result": 1.5, "unit": "µM"}, {"measurement": "IC50", "setting": "[3]", "result": 3.36, "unit": "µM"}, {"measurement": "IC50", "setting": "[1]", "result": 0.3, "unit": "µM"}, {"measurement": "IC50", "setting": "[4]", "result": 4.07, "unit": "µM"}, {"measurement": "IC50", "setting": "[5]", "result": 0.95, "unit": "µM"}]}
{"smiles": "CN1CCN(CCOc2ccc3c(=O)nc(N4CCOCC4)oc3c2)CC1", "values": [{"measurement": "IC50", "setting": "[1]", "result": 6.8, "unit": "µM"}]}
{"smiles": "Cc1c(OCCN2CCN(C)CC2)ccc2c(=O)nc(N3CCOCC3)oc12", "values": [{"measurement": "IC50", "setting": "[2]", "result": "≥ 100", "unit": "µM"}, {"measurement": "IC50", "setting": "[3]", "result": "≥ 100", "unit": "µM"}, {"measurement": "IC50", "setting": "[1]", "result": 0.5, "unit": "µM"}, {"measurement": "IC50", "setting": "[4]", "result": "≥ 100", "unit": "µM"}, {"measurement": "IC50", "setting": "[5]", "result": "≥ 100", "unit": "µM"}]}
